Columns and labels:
[1] = test system: HeLa; experiment: Cytotoxicity against human HeLa cells after 48 hrs by SRB assay; format: functional; conditions: for CC50: read-out: LC50 (the source's name)
Procedure, shortened: (§1)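 Cells grown in RPMI 1640 with 10% FBS and penicillin/streptomycin at 37 °C and 5% CO₂, trypsinized, then seeded at 5 × 10³/well. After 18 h drug-free attachment, samples in DMSO/EtOH/PBS (0.5:0.5:99) were added for 48 h continuous exposure. Cells were fixed with cold TCA (1 h, 4 °C) and stained with SRB (10 min). Tris-solubilized stain read at 490 nm. Triplicate wells, mean ± SD; GI₅₀ derived.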

[2] = test system: K562; experiment: Cytotoxicity against human K562 cells after 48 hrs by SRB assay; format: functional; conditions: K562, 48 h; for CC50: read-out: LC50 (the source's name); procedure, shortened: as §1
[3] = test system: PANC-1; experiment: Cytotoxicity against human PANC1 cells after 48 hrs by SRB assay; format: functional; conditions: PANC-1, 48 h; for CC50: read-out: LC50 (the source's name); procedure, shortened: as §1
[4] = Cytotoxicity against human IGROV cells after 48 hrs by SRB assay; format: functional; conditions: for CC50: read-out: LC50 (the source's name); procedure, shortened: as §1
[5] = test system: HT-29; experiment: Cytotoxicity against human HT29 cells after 48 hrs by SRB assay; format: functional, cell-based; conditions: Homo sapiens, HT-29, 48 h; for CC50: read-out: LC50 (the source's name); procedure, shortened: as §1
[6] = test system: LoVo; experiment: Cytotoxicity against human doxorubicin resistant LoVo cells after 48 hrs by SRB assay; format: functional; conditions: for CC50: read-out: LC50 (the source's name); procedure, shortened: as §1
[7] = Cytotoxicity against human HeLa-APL cells after 48 hrs by SRB assay; format: functional; procedure, shortened: as §1
[8] = test system: LoVo; experiment: Cytotoxicity against human LoVo cells after 48 hrs by SRB assay; format: functional; conditions: for CC50: read-out: LC50 (the source's name)
[9] = Cytotoxicity against human IGROV-ET cells after 48 hrs by SRB assay; format: functional; conditions: for CC50: read-out: LC50 (the source's name); procedure, shortened: as §1
[10] = test system: SK-BR-3; experiment: Cytotoxicity against human SKBR3 cells after 48 hrs by SRB assay; format: functional; conditions: SK-BR-3, 48 h; for GI50: read-out: GI50; for CC50: read-out: LC50 (the source's name); procedure, shortened: as §1
[11] = test system: A549; experiment: Cytotoxicity against human A549 cells after 48 hrs by SRB assay; format: functional, cell-based; conditions: Homo sapiens, A549, 48 h; procedure, shortened: as §1
[12] = test system: DU-145; experiment: Cytotoxicity against human DU145 cells after 48 hrs by SRB assay; format: functional, cell-based; conditions: Homo sapiens, DU-145, 48 h; for CC50: read-out: LC50 (the source's name); procedure, shortened: as §1
[13] = test system: SK-MEL-28; experiment: Cytotoxicity against human SK-MEL-28 cells after 48 hrs by SRB assay; format: functional, cell-based; conditions: Homo sapiens, SK-MEL-28, 48 h; for CC50: read-out: LC50 (the source's name); procedure, shortened: as §1
[14] = test system: LNCaP; experiment: Cytotoxicity against human LNcaP cells after 48 hrs by SRB assay; format: functional; conditions: for CC50: read-out: LC50 (the source's name); procedure, shortened: as §1

CC[C@@H](C)[C@@H](NC(=O)[C@H](CCCN)NC(=O)[C@H]1CCCN1C(=O)[C@H](NC(=O)[C@@H](NC(=O)[C@@H](NC(=O)[C@H](NC(=O)CCCC(C)C)C(C)C)[C@@H](C)O)C(C)C)C(C)C)C(=O)N[C@H]1C(=O)N[C@H]([C@H](C)CC)C(=O)N[C@H](C(C)C)C(=O)N[C@@H](Cc2ccccc2)C(=O)NCC(=O)N[C@@H](C(C)C)C(=O)O[C@H]1C
CC50 [1]: 526 nM
GI50 [2]: 2530 nM
TGI [2]: 3040 nM
CC50 [2]: 1970 nM
CC50 [3]: 1810 nM
GI50 [4]: 748 nM
GI50 ([4]; read-out: GI50): 1640 nM
CC50 [4]: 361 nM
GI50 [5]: 2260 nM
TGI [5]: 2120 nM
CC50 [5]: 775 nM
GI50 [6]: 830 nM
TGI [6]: 1020 nM
CC50 [6]: 362 nM
GI50 [7]: 1830 nM
LC50 (concentration giving 50% net cell kill) [7]: 1450 nM
TGI [7]: 2860 nM
GI50 [8]: 1840 nM
TGI [8]: 1850 nM
CC50 [8]: 1680 nM
GI50 [9]: 465 nM
GI50 ([9]; read-out: GI50): 722 nM
CC50 [9]: 308 nM
TGI [10]: 1640 nM
GI50 [10]: 1660 nM
CC50 [10]: 683 nM
LC50 [11]: 1460 nM
TGI [11]: 2100 nM
GI50 ([11]; read-out: GI50): 1630 nM
TGI [12]: 1160 nM
GI50 ([12]; read-out: GI50): 1410 nM
CC50 [12]: 953 nM
TGI [13]: 1700 nM
GI50 ([13]; read-out: GI50): 1390 nM
CC50 [13]: 1780 nM
GI50 [14]: 2740 nM
TGI [14]: 2780 nM
CC50 [14]: 1420 nM

C/C=C1\NC(=O)[C@H](Cc2ccccc2)NC(=O)[C@@H](C(C)C)NC(=O)[C@@H]([C@H](C)CC)NC(=O)[C@H](NC(=O)[C@H](NC(=O)[C@H](CCCN)NC(=O)[C@H]2CCCN2C(=O)[C@H](NC(=O)[C@@H](NC(=O)[C@@H](NC(=O)[C@H](NC(=O)CC[C@@H](C)CC)C(C)C)[C@@H](C)OC(=O)C(F)(F)F)C(C)C)C(C)C)[C@H](C)CC)[C@H](C)OC(=O)[C@H](C(C)C)NC1=O
GI50 [1]: 294 nM
TGI [1]: 553 nM
CC50 [1]: 818 nM
CC50 [2]: 181 nM
GI50 [3]: 1430 nM
TGI [3]: 1660 nM
CC50 [3]: 1660 nM
GI50 [4]: 345 nM
GI50 ([4]; read-out: GI50): 287 nM
CC50 [4]: 508 nM
GI50 [5]: 241 nM
TGI [5]: 257 nM
CC50 [5]: 271 nM
GI50 [6]: 189 nM
TGI [6]: 222 nM
CC50 [6]: 1400 nM
GI50 [7]: 499 nM
LC50 (concentration giving 50% net cell kill) [7]: 892 nM
TGI [7]: 745 nM
GI50 [8]: 212 nM
TGI [8]: 257 nM
CC50 [8]: 310 nM
GI50 [9]: 191 nM
GI50 ([9]; read-out: GI50): 231 nM
CC50 [9]: 468 nM
TGI [10]: 218 nM
GI50 [10]: 203 nM
CC50 [10]: 141 nM
GI50 [11]: 882 nM
LC50 [11]: 101 nM
GI50 ([11]; read-out: GI50): 7700 nM
GI50 [12]: 752 nM
GI50 ([12]; read-out: GI50): 617 nM
CC50 [12]: 914 nM
GI50 [13]: 772 nM
GI50 ([13]; read-out: GI50): 716 nM
CC50 [13]: 839 nM
GI50 [14]: 610 nM
TGI [14]: 1020 nM
CC50 [14]: 1400 nM

C/C=C1\NC(=O)[C@H](CCC2CCCCC2)NC(=O)[C@@H](C(C)C)NC(=O)[C@@H]([C@@H](C)CC)NC(=O)[C@H](NC(=O)[C@H](NC(=O)[C@H](CCCN)NC(=O)[C@H]2CCCN2C(=O)[C@H](NC(=O)[C@@H](NC(=O)[C@@H](NC(=O)[C@H](NC(=O)CCCC(C)C)C(C)C)[C@@H](C)O)C(C)C)C(C)C)[C@@H](C)CC)[C@@H](C)OC(=O)[C@H](C(C)C)NC1=O
GI50 [1]: 304 nM
TGI [1]: 313 nM
CC50 [1]: 500 nM
GI50 [2]: 1420 nM
TGI [2]: 1410 nM
CC50 [2]: 1390 nM
GI50 [3]: 1120 nM
TGI [3]: 1290 nM
CC50 [3]: 1490 nM
GI50 [4]: 372 nM
GI50 ([4]; read-out: GI50): 276 nM
CC50 [4]: 378 nM
GI50 [5]: 294 nM
TGI [5]: 352 nM
CC50 [5]: 359 nM
GI50 [6]: 224 nM
TGI [6]: 258 nM
CC50 [6]: 296 nM
GI50 [7]: 319 nM
LC50 (concentration giving 50% net cell kill) [7]: 617 nM
TGI [7]: 499 nM
GI50 [8]: 266 nM
TGI [8]: 282 nM
CC50 [8]: 298 nM
GI50 [9]: 312 nM
GI50 ([9]; read-out: GI50): 232 nM
CC50 [9]: 350 nM
TGI [10]: 205 nM
GI50 [10]: 165 nM
CC50 [10]: 256 nM
GI50 [11]: 857 nM
LC50 [11]: 959 nM
GI50 ([11]; read-out: GI50): 756 nM
GI50 [12]: 472 nM
GI50 ([12]; read-out: GI50): 464 nM
CC50 [12]: 553 nM
TGI [13]: 1000 nM
GI50 ([13]; read-out: GI50): 1020 nM
CC50 [13]: 983 nM
GI50 [14]: 384 nM
TGI [14]: 625 nM
CC50 [14]: 661 nM
